The IC50 is the concentration that inhibits the measured activity by half.

In one experiment the target is Histone deacetylase 7 (Homo sapiens, UniProt Q8WUI4). As to the kind of experiment: Inhibition of recombinant human N-terminal GST-tagged HDAC7 (518 to end residues) expressed in baculovirus infected Sf9 cells using Boc-Lys (trifluoroacetyl)-AMC as substrate preincubated for 1 hr followed by substrate addition and measured after 2 hrs by fluorescence based micro plate reader analysis.

The subject of another experiment is CCRF-CEM. In words: Antiproliferative activity against human CCRF-CEM cells assessed as reduction in cell viability after 48 hrs by CellTiter-Blue assay. Format: functional. The conditions noted are these: read-out: LC50 (the source's name). Summed up:
(§1)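 Cells grown in RPMI1640 with 10% FBS at 37 °C, 5% CO₂. 5,000–10,000 cells/well were pre-incubated overnight, and a time-zero CellTiter-Blue read was taken. Six 10-fold dilutions (top final 10 μM) were applied for 48 h, followed by 0.125 mg/mL CellTiter-Blue for 2–4 h. Resorufin fluorescence was read at ex 560/em 590 nm. […] Triplicates.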
In general terms: The colour change of resazurin is a common sign of viable cells or microbes.

The subject of experiment [1] is MV4-11. As to the kind of experiment: Inhibition of p53 degradation in human MV4-11 cells harboring wild type p53/FLT3-ITD mutant assessed as cleavage of pro caspase-3 at 100 nM after 24 hrs in presence of MDM2 inhibitor RG7388 by Western blot analysis. Type of experiment: functional, cell-based. In a few lines:
(§2)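 Cells (1,500,000 per well) grown 12 h, then drug-treated as specified. Lysed in RIPA buffer, sonicated, centrifuged, protein normalized by BCA. Run on 4–12% Bis-Tris gels in MES, transferred, probed overnight at 4 °C with primary antibodies at 1/1000. Actin served as reference for LC3-II quantitation.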
In general terms: In western blotting, separated proteins are transferred to a membrane and probed.

For experiment [2], the system named is MV4-11. In words: Induction of apoptosis in human MV4-11 cells harboring wild type p53/FLT3-ITD mutant assessed as cleavage of pro-caspase 3 at 50 to 200 nM after 24 hrs by Western blot analysis. Format: functional, cell-based. Summed up:
as §2

The next experiment concerns Malme-3M. In words: Antiproliferative activity against human MALME-3M cells assessed as reduction in cell viability after 48 hrs by CellTiter-Blue assay. The conditions noted are these: read-out: LC50 (the source's name). Format: functional. In a few lines: as §1
Experiment [3] has as its system MV4-11. In words: Induction of apoptosis in human MV4-11 cells assessed as cell death at 200 nM after 24 hrs in presence of 50 uM z-VAD by CellTiter-blue dye based spectrophotometric analysis. Format: functional. Summed up: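 MV4-11 cells grown 12 h, then given 200 nM test agent alone or with z-VAD, chloroquine (5 μM) or wortmannin (100 nM) for 24 h. Viability by CellTiter-Blue (0.125 mg/mL, 2–4 h), resorufin fluorescence 560/590 nm, compared with t = 0 wells; n = 3.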

Another experiment relates to UO-31. As to the kind of experiment: Antiproliferative activity against human UO31 cells assessed as reduction in cell viability after 48 hrs by CellTiter-Blue assay. Type of experiment: functional. The conditions noted are these: UO-31, 48 h, read-out: LC50 (the source's name). In a few lines:
(§3)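 NCI-60 panel lines grown in RPMI1640 with 10% FBS at 37 °C, 5% CO₂. Seeded at 5,000–10,000 cells/well and pre-incubated overnight. Exposed for 48 h to six 10-fold dilutions (top final 10 μM), with a time-zero plate read at dosing. CellTiter-Blue (0.125 mg/mL) for 2–4 h, fluorescence 560/590 nm, triplicate curves.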

The test system of the next experiment is UACC-257. In words: Antiproliferative activity against human UACC257 cells assessed as reduction in cell viability after 48 hrs by CellTiter-Blue assay. Format: functional. The conditions noted are these: UACC-257, 48 h, read-out: LC50 (the source's name). Summed up: as §3
The subject of another experiment is IGROV-1. As to the kind of experiment: Antiproliferative activity against human IGROV1 cells assessed as reduction in cell viability after 48 hrs by CellTiter-Blue assay. Type of experiment: functional. The conditions noted are these: IGROV-1, 48 h, read-out: LC50 (the source's name). In a few lines:
as §1

The subject of the next experiment is CAKI-1. In words: Antiproliferative activity against human Caki1 cells assessed as reduction in cell viability after 48 hrs by CellTiter-Blue assay. The conditions noted are these: CAKI-1, 48 h, read-out: LC50 (the source's name). Format: functional. In a few lines:
as §1

In a further experiment the test system is OVCAR-8. In words: Antiproliferative activity against human OVCAR8 cells assessed as reduction in cell viability after 48 hrs by CellTiter-Blue assay. The conditions noted are these: OVCAR-8, 48 h, read-out: LC50 (the source's name). Type of experiment: functional. In a few lines: as §1
In experiment [4] the target is Aminopeptidase N (Sus scrofa) (UniProt P15145). In words: Inhibition of porcine kidney microsomal APN at 10 uM using L-leucine-p-nitroanilide as substrate preincubated for 5 mins followed by substrate addition and measured after 30 mins by microplate reader analysis. Type of experiment: subcellular. The conditions noted are these: Sus scrofa domesticus. Summed up: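 Porcine kidney microsomal aminopeptidase (CD13) with test agent (final 50 and 10 μM; bestatin 10 μM as reference), 5 min, then L-leucine-p-nitroanilide added. Incubated 30 min at 37 °C; absorbance read at 405 nm.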
Chain of Aminopeptidase N (Sus scrofa) (P15145 whole entry): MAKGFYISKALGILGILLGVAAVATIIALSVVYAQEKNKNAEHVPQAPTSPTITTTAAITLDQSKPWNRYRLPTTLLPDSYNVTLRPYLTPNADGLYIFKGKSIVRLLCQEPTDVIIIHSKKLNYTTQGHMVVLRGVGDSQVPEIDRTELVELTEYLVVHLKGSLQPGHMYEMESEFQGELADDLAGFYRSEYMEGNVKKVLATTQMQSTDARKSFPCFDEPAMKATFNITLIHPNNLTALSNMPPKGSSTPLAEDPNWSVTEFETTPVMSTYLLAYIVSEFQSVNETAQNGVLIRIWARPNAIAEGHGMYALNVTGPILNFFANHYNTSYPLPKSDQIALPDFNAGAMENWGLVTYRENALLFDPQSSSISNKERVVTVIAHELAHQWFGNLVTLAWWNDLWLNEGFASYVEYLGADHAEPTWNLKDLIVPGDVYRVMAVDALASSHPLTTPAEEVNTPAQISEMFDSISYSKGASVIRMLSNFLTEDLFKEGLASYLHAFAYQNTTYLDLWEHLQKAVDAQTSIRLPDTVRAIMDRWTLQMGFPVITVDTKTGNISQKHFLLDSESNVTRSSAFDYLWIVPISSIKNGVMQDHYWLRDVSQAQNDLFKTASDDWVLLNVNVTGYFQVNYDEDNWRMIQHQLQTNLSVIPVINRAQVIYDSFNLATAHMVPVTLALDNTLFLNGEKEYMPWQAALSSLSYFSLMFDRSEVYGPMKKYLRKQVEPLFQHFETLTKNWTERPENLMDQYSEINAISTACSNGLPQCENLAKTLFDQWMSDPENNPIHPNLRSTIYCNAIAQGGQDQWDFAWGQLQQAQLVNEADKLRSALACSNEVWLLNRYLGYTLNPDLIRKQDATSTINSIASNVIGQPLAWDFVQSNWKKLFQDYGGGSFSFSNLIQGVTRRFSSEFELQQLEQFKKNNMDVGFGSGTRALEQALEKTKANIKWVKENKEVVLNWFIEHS

A further experiment has as its target Histone deacetylase 9 (Homo sapiens, UniProt Q9UKV0). As to the kind of experiment: Inhibition of recombinant human C-terminal His-tagged HDAC9 (604 to 1066 residues) expressed in baculovirus infected Sf9 cells using Boc-Lys (trifluoroacetyl)-AMC as substrate preincubated for 1 hr followed by substrate addition and measured after 2 hrs by fluorescence based micro plate reader analysis. Summed up:
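Recombinant enzyme was preincubated with serially varied inhibitor for 1 h at 30 °C. Boc-Lys(trifluoroacetyl)-AMC was then added to a final 50 μM and incubated 2 h at 30 °C. The reaction was stopped with developer containing trypsin and TSA, and fluorescence (ex 360/em 460 nm) was read 30 min later. Inhibition was taken relative to control wells and fitted to a variable-slope log(inhibitor) curve. Values are the mean of at least three experiments.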

The next experiment relates to NCI-H322M. In words: Antiproliferative activity against human NCI-H322M cells assessed as reduction in cell viability after 48 hrs by CellTiter-Blue assay. Type of experiment: functional. The conditions noted are these: read-out: LC50 (the source's name). Summed up: as §1
A further experiment concerns HL-60. In words: Upregulation of P21WAF1/Cip1 protein expression in p53 null human HL60 cells harboring wild type FLT3 at 50 to 200 nM after 24 hrs by Western blot analysis. Type of experiment: functional, cell-based. In a few lines: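 RS4;11 cells were cultured in RPMI-1640 with 10% FBS and HL-60 cells in IMDM with 20% FBS. Cells were plated at 1,500,000 per well, grown 12 h, then drug-treated. Lysis was in RIPA buffer with sonication and centrifugation, and loading was normalized by BCA. Lysates were run on 4–12% Bis-Tris gels in MES buffer and transferred, and membranes were probed overnight at 4 °C with 1/1000 primary antibodies.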

For a further experiment, the system named is SF-539. As to the kind of experiment: Antiproliferative activity against human SF539 cells assessed as reduction in cell viability after 48 hrs by CellTiter-Blue assay. Format: functional. The conditions noted are these: SF-539, 48 h, read-out: LC50 (the source's name). Summed up:
as §1

A further experiment concerns the target Histone deacetylase 8 (Homo sapiens, UniProt Q9BY41). As to the kind of experiment: Inhibition of recombinant full length human C-terminal His-tagged HDAC8 expressed in baculovirus infected Sf9 cells using Boc-Lys (trifluoroacetyl)-AMC as substrate preincubated for 1 hr followed by substrate addition and measured after 2 hrs by fluorescence based micro plate reader analysis. Summed up: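 Recombinant HDAC8 preincubated with test agent at 30 °C for 1 h. Boc-Lys(trifluoroacetyl)-AMC added (final 50 μM), 2 h at 30 °C. Stopped with trypsin/TSA developer for 30 min; fluorescence read at 360/460 nm. Inhibition relative to control wells; IC50 by variable-slope fit.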

The next experiment has as its system DU-145. In words: Antiproliferative activity against human DU145 cells assessed as reduction in cell viability after 48 hrs by CellTiter-Blue assay. Format: functional. The conditions noted are these: DU-145, 48 h, read-out: LC50 (the source's name). Summed up:
as §1

Active and inactive are the calls of the source. No cut-off for these calls is given here.

Chain of Histone deacetylase 8 (Q9BY41 whole entry): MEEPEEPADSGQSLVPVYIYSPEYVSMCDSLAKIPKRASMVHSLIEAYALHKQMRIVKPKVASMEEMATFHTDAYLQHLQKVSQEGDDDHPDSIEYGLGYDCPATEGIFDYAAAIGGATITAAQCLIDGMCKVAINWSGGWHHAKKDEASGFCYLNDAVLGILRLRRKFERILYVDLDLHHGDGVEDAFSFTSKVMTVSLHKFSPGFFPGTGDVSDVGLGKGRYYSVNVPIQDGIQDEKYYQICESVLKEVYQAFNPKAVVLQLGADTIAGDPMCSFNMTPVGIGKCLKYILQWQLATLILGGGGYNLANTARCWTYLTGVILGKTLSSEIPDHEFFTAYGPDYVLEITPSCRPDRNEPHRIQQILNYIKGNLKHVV
Chain of Histone deacetylase 7 (Q8WUI4 whole entry): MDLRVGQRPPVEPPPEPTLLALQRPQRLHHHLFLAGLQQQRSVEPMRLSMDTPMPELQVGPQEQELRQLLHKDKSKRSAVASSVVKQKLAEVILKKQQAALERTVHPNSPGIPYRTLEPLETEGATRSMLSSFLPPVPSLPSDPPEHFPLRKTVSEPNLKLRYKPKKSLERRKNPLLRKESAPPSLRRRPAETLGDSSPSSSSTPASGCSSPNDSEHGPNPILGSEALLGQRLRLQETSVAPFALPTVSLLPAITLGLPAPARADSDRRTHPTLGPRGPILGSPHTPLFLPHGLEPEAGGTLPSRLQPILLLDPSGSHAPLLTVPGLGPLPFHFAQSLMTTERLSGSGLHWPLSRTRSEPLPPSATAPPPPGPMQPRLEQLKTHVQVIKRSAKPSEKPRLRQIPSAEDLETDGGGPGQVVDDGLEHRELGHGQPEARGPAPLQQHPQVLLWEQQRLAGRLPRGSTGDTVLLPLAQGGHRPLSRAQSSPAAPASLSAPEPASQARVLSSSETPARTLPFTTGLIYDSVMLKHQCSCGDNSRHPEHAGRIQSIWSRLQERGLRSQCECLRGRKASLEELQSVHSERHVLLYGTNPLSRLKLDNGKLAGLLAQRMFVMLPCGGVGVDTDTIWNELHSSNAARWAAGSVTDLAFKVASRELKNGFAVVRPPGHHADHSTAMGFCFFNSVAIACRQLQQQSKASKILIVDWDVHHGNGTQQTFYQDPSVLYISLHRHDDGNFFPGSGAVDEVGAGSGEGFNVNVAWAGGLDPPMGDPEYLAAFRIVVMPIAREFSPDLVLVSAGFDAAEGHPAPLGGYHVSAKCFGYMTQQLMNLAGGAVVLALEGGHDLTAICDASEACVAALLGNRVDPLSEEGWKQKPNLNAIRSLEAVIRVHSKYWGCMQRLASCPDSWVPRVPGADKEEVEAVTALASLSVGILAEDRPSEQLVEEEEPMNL
Chain of Histone deacetylase 9 (Q9UKV0 whole entry, the tested form may be a part): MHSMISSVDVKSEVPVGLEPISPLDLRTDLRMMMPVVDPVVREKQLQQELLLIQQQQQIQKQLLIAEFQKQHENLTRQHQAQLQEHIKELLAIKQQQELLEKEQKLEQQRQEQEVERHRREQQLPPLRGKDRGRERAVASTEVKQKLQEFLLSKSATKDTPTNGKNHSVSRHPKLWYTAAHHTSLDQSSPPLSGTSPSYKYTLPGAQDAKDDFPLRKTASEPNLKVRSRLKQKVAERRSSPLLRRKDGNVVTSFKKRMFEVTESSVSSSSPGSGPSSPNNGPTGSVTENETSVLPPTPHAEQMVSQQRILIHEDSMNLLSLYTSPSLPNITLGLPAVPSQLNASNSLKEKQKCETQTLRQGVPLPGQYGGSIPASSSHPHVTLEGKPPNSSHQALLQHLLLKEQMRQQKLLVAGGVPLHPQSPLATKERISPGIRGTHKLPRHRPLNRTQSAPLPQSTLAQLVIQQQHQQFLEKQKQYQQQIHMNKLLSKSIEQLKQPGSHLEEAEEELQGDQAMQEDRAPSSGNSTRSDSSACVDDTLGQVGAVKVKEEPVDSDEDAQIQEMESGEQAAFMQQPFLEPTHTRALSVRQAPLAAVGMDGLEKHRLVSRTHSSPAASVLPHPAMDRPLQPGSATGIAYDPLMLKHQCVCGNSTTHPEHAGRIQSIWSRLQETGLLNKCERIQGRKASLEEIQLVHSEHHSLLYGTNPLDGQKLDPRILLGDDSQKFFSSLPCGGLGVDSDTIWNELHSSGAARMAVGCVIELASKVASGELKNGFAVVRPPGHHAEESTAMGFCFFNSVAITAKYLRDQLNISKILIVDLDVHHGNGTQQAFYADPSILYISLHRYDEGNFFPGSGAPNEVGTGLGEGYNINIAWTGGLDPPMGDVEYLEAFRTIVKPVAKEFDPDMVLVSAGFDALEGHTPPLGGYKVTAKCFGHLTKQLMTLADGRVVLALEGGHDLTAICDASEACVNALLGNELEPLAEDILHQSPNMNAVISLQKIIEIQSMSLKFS

On to `CCCNNC(=O)/C=C/c1ccc(CNCCc2c(C)[nH]c3ccccc23)cc1.O=C(O)C(F)(F)F`, for which the IC50 on Histone deacetylase 7 was more than 10 µM; at Histone deacetylase 9, more than 10 µM; at Histone deacetylase 8, 1.76 µM. Besides, the CC50 in the experiment on CCRF-CEM is more than 10 µM; with Malme-3M, more than 10 µM; with UO-31, more than 10 µM; with UACC-257 it was more than 10 µM; in the experiment on IGROV-1, more than 10 µM; in the experiment with CAKI-1, 4.3 µM. Besides, the CC50 with OVCAR-8, with NCI-H322M, in the experiment on SF-539 and in the experiment on DU-145 was more than 10 µM each time. Further, the inhibition entry in the experiment with MV4-11 [1] is “Active”. Moreover, the outcome in the experiment with MV4-11 [2] and in the experiment on HL-60 was Active. Besides, the outcome with MV4-11 [3] was inactive. Also, in [4], the inhibition result was “inactive”.

Source of the values: ChEMBL document CHEMBL4342521 (J Med Chem, 2020).
